Measured values pooled from the literature.
Protocols differ between the studies behind these lines.
FGFR4: Fibroblast growth factor receptor 4 (FGFR4, Homo sapiens, UniProt P22455)

| SMILES | target | assay | conditions | quantity | result |
| --- | --- | --- | --- | --- | --- |
| O=C(Nc1cccnn1)N1CCC(=Cc2cccc(Oc3ccc(C(F)(F)F)cn3)c2)CC1 | FGFR4 | cell-free assay, competition with immobilised ligand | 1 µM | remaining binding | 100% |
| Nc1ncnc2occ(-c3ccc(NC(=O)Nc4cc(C(F)(F)F)ccc4F)cc3)c12 | FGFR4 | cell-free assay | 20 µM | remaining signal | 0.1% |
| COc1cc(-c2cn(C3CCc4c(F)cccc4N(CC(F)(F)F)C3=O)nn2)ccc1-n1cnc(C)c1 (centres unmarked) | FGFR4 | cell-free assay, competition with immobilised ligand | 1 µM | remaining binding | 100% |
| O=C(Nc1cnn(-c2csc(C(=O)NC3COC3)c2)c1)Nc1c(F)cccc1Cl | FGFR4 | enzyme activity, inhibitor | 5 µM | remaining activity | 99.6% |
| COc1cc2ncnc(Nc3ccc(Oc4ccccc4)c(C)c3C)c2cc1OC | FGFR4 | enzyme activity, inhibitor | 1 µM | inhibition | -1% |
| Cc1ccc(C(=O)Nc2ccc(CN3CCN(C)CC3)c(C(F)(F)F)c2)cc1C#Cc1cnc2cccnn12 | FGFR4 | cell-free assay | 23.5 nM | remaining signal | 49% |
| CC/C(=N\NC(=O)NCc1cccc(O)c1)c1ccc(O)c(C)c1O | Fibroblast growth factor receptor 4 (FGFR4, Homo sapiens, UniProt P22455, V550L) | enzyme activity, inhibitor | 0.1 µM | inhibition | 3.5% |
| CC(C)(C)c1nc2c(s1)c1nc(N)ncc1c1ccc(NS(=O)(=O)c3c(F)cccc3F)c(F)c12 | FGFR4 | enzyme activity, inhibitor, radiometric | 1 µM | remaining activity | 104% |
| CCCS(=O)(=O)Nc1ccc(F)c(C(=O)c2c[nH]c3ncc(-c4ccc(Cl)cc4)cc23)c1F | FGFR4 | enzyme activity, inhibitor | 1 µM | inhibition | < 10% |
| COc1cc2nccc(Oc3ccc(NC(=O)c4c5n(n(-c6ccc(F)cc6)c4=O)CCCC5)cc3)c2cc1OC | FGFR4 | enzyme activity, inhibitor | 0.1 µM | inhibition | 5% |
| Cn1cc(Cl)c2c(Oc3c(F)cc(Nc4cc(Cl)nc(N)n4)cc3F)ccnc21 | FGFR4 | cell-free assay, competition with immobilised ligand | 0.1 µM | remaining binding | 86% |
| CCN(CC)CCNC(=O)c1c(C)[nH]c(/C=C2\C(=O)Nc3ccc(F)cc32)c1C | FGFR4 | enzyme activity, inhibitor | 10 µM | inhibition | 30% |
| CCN(CC)c1ccc(C2=NNC(=O)CC2C)cc1[N+](=O)[O-] (centres unmarked) | FGFR4 | enzyme activity, inhibitor | 10 µM | remaining activity | 93% |
| C[C@@]1(Cc2ccc(C#N)cc2)C(=O)N(c2cc(Cl)cc(Cl)c2)c2ncc(C(=O)NC3(c4nc(C5CCC5)no4)CC3)n21 | FGFR4 | cell-free assay, competition with immobilised ligand | 1 µM | remaining binding | 96% |
| CNC(=O)c1cc(Oc2ccc(NC(=O)Nc3ccc(Cl)c(C(F)(F)F)c3)cc2)ccn1 | FGFR4 | enzyme activity, inhibitor | 0.3 µM | inhibition | 2% |
| Cc1cnc(NC2CCOCC2)nc1-n1cnc(C(=O)NC(CN)c2cc(F)cc(Cl)c2)c1 (centres unmarked) | FGFR4 | enzyme activity, inhibitor, radiometric | 1 µM | remaining activity | 105% |
| CCCCN(CCCC)C(=O)CN1C[C@H](c2cc(OC)c3c(c2)OCO3)[C@@H](C(=O)O)[C@@H]1CC(C)(C)CCC | FGFR4 | cell-free assay, competition with immobilised ligand | 1 µM | remaining binding | 100% |
| N#CCCc1ccc2c(c1)-c1[nH]c3ccc([N+](=O)[O-])cc3c1CC(=O)N2 | FGFR4 | cell-free assay | 0.5 µM | remaining signal | 89.1% |
| Cc1cc(-n2nc(Cc3cc(F)cc(C(F)(F)F)c3)nc2C)ccc1C(N)=O | FGFR4 | cell-free assay, competition with immobilised ligand | 1 µM | remaining binding | 100% |
| Cc1ccc(Nc2nccc(N(C)c3ccc4c(C)n(C)nc4c3)n2)cc1S(N)(=O)=O | FGFR4 | cell-free assay | 0.5 µM | remaining signal | 68.3% |
| Cc1ccc(NC(=O)c2ccc(C)c(C(F)(F)F)c2)cc1C#Cc1nn(C2CCC(O)CC2)c2ncnc(N)c12 (centres unmarked) | FGFR4 | cell-free assay | 10 µM | remaining signal | 33% |
| CN(C)C(=O)Cn1cc(-c2nc(C3(c4ccc(-c5cnc(N)nc5)cc4)CC3)no2)cn1 | FGFR4 | cell-free assay, competition with immobilised ligand | 1 µM | remaining binding | 100% |
| Cc1cc(NC(=O)c2cccc3cc(-c4cccc5[nH]nc(N)c45)ccc23)ccc1F | FGFR4 | enzyme activity, inhibitor | 0.1 µM | activity vs control | 101% |
